Here are results for two compounds from ChEMBL document CHEMBL4261487, “Small structural changes of the imidazopyridine diacylglycerol acyltransferase 2 (DGAT2) inhibitors produce an improved safety profile” (Medchemcomm, 2017).

Data set [1] addresses T1, Diacylglycerol O-acyltransferase 2 (Rattus norvegicus, UniProt Q5FVP8).
T1 sequence (Q5FVP8 whole entry): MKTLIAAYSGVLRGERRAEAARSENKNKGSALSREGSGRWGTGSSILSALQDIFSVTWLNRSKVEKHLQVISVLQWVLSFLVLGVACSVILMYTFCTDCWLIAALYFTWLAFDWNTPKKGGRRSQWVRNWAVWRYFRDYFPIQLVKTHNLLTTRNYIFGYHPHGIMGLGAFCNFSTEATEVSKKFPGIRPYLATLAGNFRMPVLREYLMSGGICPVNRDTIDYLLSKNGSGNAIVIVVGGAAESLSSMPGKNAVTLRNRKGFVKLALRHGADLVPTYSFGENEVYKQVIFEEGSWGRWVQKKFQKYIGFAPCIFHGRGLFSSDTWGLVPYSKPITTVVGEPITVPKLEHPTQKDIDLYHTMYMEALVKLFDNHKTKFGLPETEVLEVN
In words: Inhibition of rat DGAT2.

A short description of data set [2]: Apparent intrinsic clearance in rat hepatocytes assessed per million cells. Format: ADME, cell-based, Hepatocyte.
Data set [3] can be described thus: Drug metabolism in human liver microsomes assessed as fraction of UGT-mediated glucuronidation preincubated for 5 mins followed by addition of NADPH regenerating system and measured after 2.5 to 60 mins. The class given is ADME. The method in brief:
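Fractions of metabolism attributed to CYP oxidation and UGT glucuronidation were derived from human liver microsomal incubations. For the glucuronidation arm, microsomes were supplemented with the UGT cofactor UDP-glucuronic acid.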
For orientation: Microsomes from liver hold many membrane-bound enzymes, among them those of drug oxidation.

Data set [4] can be described thus: Fraction unbound in rat plasma. The class given is ADME, cell-free.
The nature of data set [5]: Fraction unbound in dog plasma. The class given is ADME, cell-free, Canis lupus familiaris.
Data set [6] in a line: Plasma clearance in beagle dog at 1 mg/kg, iv. The class given is ADME, organism-based, Canis lupus familiaris.
For data set [7], the system named is Canis familiaris. In words: Unbound AUC in beagle dog at 3 mg/kg, po qd administered for 1 month. To be noted: in vivo. Format: ADME, organism-based, Canis lupus familiaris. The method in brief: (§1)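 Beagle dogs were dosed orally once daily in a 14-day exploratory study or 1-month toxicity studies. Steady-state systemic exposure over the 24 h dosing interval is reported as the mean of male and female values combined.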

In data set [8] the test system is Canis familiaris. In words: In vivo inhibition of DGAT2 in beagle dog assessed as coverage of in vitro IC50 for dog DGAT2 at 3 mg/kg, po qd administered for 1 month. Format: functional, Canis lupus familiaris. Further details: scale not given: the % may be the effect or the level left. The method in brief:
(§2)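 Beagle dogs, once-daily oral dosing for 14 days or 1 month; systemic exposure with sexes combined; coverage is the average % above dog DGAT2 IC50 at steady state over the 24 h dosing interval.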

The test system of data set [9] is Canis familiaris. Briefly: Toxicity in telemetered beagle dog assessed as increase in diastolic pressure at 25 mg/kg administered via oral gavage measured during 4 hrs of post dosing. Format: organism-based, Canis lupus familiaris. To be noted: in vivo.
Data set [10] concerns Canis familiaris. Briefly: Toxicity in telemetered beagle dog assessed as increase in diastolic pressure at 50 mg/kg administered via oral gavage measured during 4 hrs of post dosing. Format: organism-based, Canis lupus familiaris. To be noted: in vivo.
Data set [11] concerns Canis familiaris. In words: Toxicity in telemetered beagle dog assessed as increase in systolic pressure at 5 mg/kg administered via oral gavage measured during 4 hrs of post dosing. The class given is organism-based, Canis lupus familiaris. The conditions noted are these: in vivo.
Data set [12] has as its system Rattus norvegicus. In words: Unbound AUC in Wistar Han IGS rat at 10 mg/kg, po qd administered for 14 days. The class given is ADME, organism-based. To be noted: in vivo, 336 h. The method, boiled down: (§3)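 Wistar Han rats were dosed orally once daily for 14 days (exploratory, 5/sex/dose) or 1 month (toxicity, 10/sex/dose). Toxicokinetic satellite animals (3–4/sex/dose) were used, and steady-state systemic exposure is given as the mean of male and female values combined.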

Data set [13] has as its system Rattus norvegicus. Briefly: Toxicity in Wistar Han IGS rat at 10 mg/kg, po qd administered for 14 days. The conditions noted are these: in vivo, 336 h. Format: organism-based. The method in brief: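 Wistar Han rats, daily oral dosing for 14 days (5/sex/dose) or 1 month (10/sex/dose); microscopic findings reported as incidence by sex, plus organ weights.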
For data set [14], the system named is Rattus norvegicus. Briefly: Unbound Cmax in Wistar Han IGS rat at 30 mg/kg, po qd administered for 1 month. Format: ADME, organism-based. To be noted: in vivo. The method, boiled down:
as §3

Data set [15] concerns Canis familiaris. In words: Toxicity in telemetered beagle dog assessed as change in left ventricular parameters and activity level at 5 mg/kg administered via oral gavage measured over 24 hrs. To be noted: in vivo. Format: organism-based, Canis lupus familiaris.
In data set [16] the test system is Canis familiaris. In words: Unbound Cmax in beagle dog […] at 75 mg/kg, po qd administered for 14 days. To be noted: in vivo, 336 h. Format: ADME, organism-based, Canis lupus familiaris. The method, boiled down: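 Exploratory 14-day dog toxicity study with daily oral dosing. Toxicokinetic exposure is reported as the mean with male and female systemic values combined.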

Data set [17] in a line: Toxicity in po dosed beagle dog administered as qd for 14 days. The class given is organism-based, Canis lupus familiaris. To be noted: in vivo.
Data set [18] concerns Canis familiaris. In words: Unbound Cmax in beagle dog at 5 mg/kg, po qd administered for 1 month. Format: ADME, organism-based, Canis lupus familiaris. To be noted: in vivo. The method in brief: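 One-month dog toxicity study with once-daily oral dosing. Toxicity groups were 2/sex/dose, and unbound peak exposure was taken from toxicokinetic sampling.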
Data set [19] has as its system Canis familiaris. Briefly: Unbound Cmax in beagle dog at 100 to 150 mg/kg, po qd administered for 1 month. The class given is ADME, organism-based, Canis lupus familiaris. To be noted: in vivo. The method in brief:
as §1

Data set [20] concerns Canis familiaris. Briefly: Unbound AUC in beagle dog at 5 mg/kg, po qd administered for 1 month. The class given is ADME, organism-based, Canis lupus familiaris. The conditions noted are these: in vivo. The method in brief:
as §1

The subject of data set [21] is Canis familiaris. Briefly: Unbound AUC in beagle dog at 100 to 150 mg/kg, po qd administered for 1 month. Format: ADME, organism-based, Canis lupus familiaris. The conditions noted are these: in vivo. The method, boiled down:
as §1

Data set [22] has as its system Canis familiaris. In words: Toxicity in telemetered beagle dog assessed as foamy white salivation at 75 mg/kg administered via oral gavage measured within 4 hrs of dosing. The class given is organism-based, Canis lupus familiaris. The conditions noted are these: in vivo.
Data set [23] has as its system Canis familiaris. Briefly: Toxicity in beagle dog assessed as decrease in body weight at 150 mg/kg, po qd administered for 10 days. To be noted: in vivo, 240 h. The class given is organism-based, Canis lupus familiaris.
For data set [24], the system named is Canis familiaris. In words: Toxicity in beagle dog assessed as decrease in food consumption at 100 mg/kg, po qd administered starting on day 11 post 150 mg/kg dosing period and continuing for 20 days. Format: organism-based, Canis lupus familiaris. To be noted: in vivo, 480 h.
The subject of data set [25] is Canis familiaris. Briefly: Toxicity in beagle dog assessed as increase in heart rate at 50 to 150 mg/kg, po qd administered for 1 month. The class given is organism-based, Canis lupus familiaris. To be noted: in vivo.
Data set [26] has as its system Rattus norvegicus. Briefly: In vivo inhibition of DGAT2 in Wistar Han IGS rat assessed as coverage of in vitro IC50 for rat DGAT2 at 500 mg/kg, po qd administered for 14 days. Format: functional. More on the design: scale not given: the % may be the effect or the level left. The method, boiled down: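 Wistar Han rats, once-daily oral dosing for 14 days (exploratory, 5/sex/dose) or 1 month (10/sex/dose); toxicokinetics in 3–4/sex/dose with sexes combined; coverage is the average % above rat DGAT2 IC50 at steady state over the 24 h dosing interval.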

Data set [27] has as its system Canis familiaris. In words: In vivo inhibition of DGAT2 in beagle dog assessed as coverage of in vitro IC50 for dog DGAT2 at 2 mg/kg, po qd administered for 1 month. Format: functional, Canis lupus familiaris. More on the design: scale not given: the % may be the effect or the level left. The method in brief:
as §2

Data set [28] concerns Canis familiaris. Briefly: Toxicity in telemetered beagle dog assessed as increase in heart rate at 25 mg/kg administered via oral gavage measured over 24 hrs. The class given is organism-based, Canis lupus familiaris. To be noted: in vivo.
Data set [29] deals with Canis familiaris. In words: Toxicity in telemetered beagle dog assessed as increase in diastolic pressure at 25 mg/kg administered via oral gavage measured over 24 hrs. The class given is organism-based, Canis lupus familiaris. The conditions noted are these: in vivo.

One may read the IC50 as the concentration that gives 50% inhibition. What is called fraction unbound is free concentration divided by total concentration. One may read the clearance as a measure of how efficiently the substance is removed, as volume per time. The compound `C[C@@H](c1nc2ccc(N3CCC[C@@H](C(=O)N4CCCC4)C3)nc2[nH]1)n1cc(Cl)cn1` came in with an IC50 in [1] of 155 nM. Moreover, in data set [2], the “CLH(app)” value came out at 12.7 µL/min. In addition, the Ratio in data set [3] was determined as 0.39. The fraction unbound turned out to be 0.14 in [4] and 0.12 in data set [5]. In [6], this compound returned a clearance of 4 mL/min/kg. The compound further displayed a fAUC with Canis familiaris [7] of 797 ng·h/mL. Further, the Activity was 65% in the data set with Canis familiaris [8], 5 mmHg with Canis familiaris [9], 6 mmHg in the data set on Canis familiaris [10] and 4 to 6 mmHg in the data set with Canis familiaris [11].

With `CS(=O)(=O)O.O=C([C@@H]1CCCN(c2ccc3nc(C4(n5cc(Cl)cn5)CC4)[nH]c3n2)C1)N1CCCC1`, the figures for the fAUC with Rattus norvegicus [12], in the data set on Canis familiaris [20] and in the data set on Canis familiaris [21] were 1190 ng·h/mL, 1120 ng·h/mL and 92600 ng·h/mL, respectively. Also, the Activity entry is recorded as “Non-Toxic” in the data set with Rattus norvegicus [13]; “Non-Toxic” with Canis familiaris [15]; “Toxic” with Canis familiaris [22]; “Toxic” with Canis familiaris [23]; “Non-Toxic” with Canis familiaris [24]; “Toxic” with Canis familiaris [25]. The Activity with Rattus norvegicus [26] is greater than 99%; in the data set on Canis familiaris [27], 60%; in the data set on Canis familiaris [28] it was 6 to 20 bpm; in the data set on Canis familiaris [29], “Non-Toxic”. In addition, the fCmax stood at 2020 nM in the data set on Rattus norvegicus [14], 6.54 µM with Canis familiaris [16], 1010 nM in the data set with Canis familiaris [18] and 16.3 µM in the data set on Canis familiaris [19]. The MTD at 336 h in data set [17] came out at 75 mg/kg/day.
